AP ELISA ortho – orthogonal test for alternative complement pathway inhibitors. inhibition, % at 5 µM. Human serum alternative complement pathway, LPS-coated ELISA, C3 deposition; tested in compound mixtures. actives 0.08% (n = 62,000). AID 1235;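 active means inhibition above 30% in each of the two pooled mixtures holding the compound, so the lower value exceeds 30%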
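Medium: diluted human serum in Mg2+-EGTA GVB++. Assay system: human serum complement alternative pathway, C3 deposition onto LPS. Also added: Plate-bound LPS. Technique: Anti-C3 ELISA, OD 450 nm. Measure: percent inhibition. Incubation: 1 h at 37 °C. Dosing: 5 µM each compound, pools of ten, 50 µM per pool.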
Ec RNAP inh – inhibitors of Escherichia coli RNA polymerase; E. coli RNA polymerase, fluorescence transcription assay; inhibition, %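 (tested at 10 µM)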; actives 0.2% (n = 62,000); AID 559; in the data active means inhibition above about 20%
D1 mod – allosterically modulates the human D1 dopamine receptor; P21728; HEK293 D1, CRE-luciferase, dopamine EC30 potentiation; actives deviate in either direction; B-score at 10 µM; actives 5.9% (n = 58,000);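 active means luminescence count or its row- and column-corrected plate score outside the 99.7% band of the plate's sample wells, on either side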
Target sequence (P21728 whole entry, looked up): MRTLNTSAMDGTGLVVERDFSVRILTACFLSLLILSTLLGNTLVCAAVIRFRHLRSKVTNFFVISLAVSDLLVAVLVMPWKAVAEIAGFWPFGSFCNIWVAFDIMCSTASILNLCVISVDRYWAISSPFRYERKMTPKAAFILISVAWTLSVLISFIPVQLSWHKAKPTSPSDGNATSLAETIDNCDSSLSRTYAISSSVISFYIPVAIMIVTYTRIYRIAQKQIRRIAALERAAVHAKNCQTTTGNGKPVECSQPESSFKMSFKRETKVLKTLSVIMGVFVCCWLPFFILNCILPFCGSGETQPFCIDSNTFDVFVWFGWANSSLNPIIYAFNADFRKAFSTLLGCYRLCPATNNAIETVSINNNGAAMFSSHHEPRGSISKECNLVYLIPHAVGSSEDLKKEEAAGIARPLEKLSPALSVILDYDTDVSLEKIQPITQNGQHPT
HEK293 NFkB inh – inhibitors of the PMA/ionomycin-induced NF-kB reporter in HEK293 cells; HEK-293 NF-kB luciferase reporter, luminescence; inhibition, % at 3 µM; actives 0.21% (n = 62,000); AID 465;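 active means inhibition above the mean of all tested compounds plus 3 SD, cut at about 40% in these data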
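System – HEK-293 cells with stable firefly luciferase reporter driven by four HIV NF-kB elements · Doses – one dose, 3 µM · Schedule – 1 h compound pre-incubation, 16 h PMA/ionomycin at 37 °C · Technique – luminescence from luciferase substrate reagent · Measure – percent inhibition normalized per plate to DMSO and reference-inhibitor controls · Replicates – tested once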
hDAT+cocaine – modulates human dopamine transporter uptake under cocaine; Q01959; LLC-PK1 hDAT cells, [14C]-dopamine uptake with cocaine IC80; actives deviate in either direction; B-score at 10 µM; actives 1.3% (n = 110,000);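 active means Z score or B-score, a plate-position-corrected score, falls beyond the plate's 99.7% confidence bounds, in either direction; inactive means both scores lie inside the 99.7% bounds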
D1 PAM confirm – D1 receptor (human) allosteric modulation, confirmed; shares compounds with D1 mod; actives 88% (n = 2,200); AID 642; HEK293 D1 CRE-luciferase, dopamine EC30 potentiation; stronger effect = higher value; luminescence at 10 µM;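 active means luminescence in either of two replicates above the same-plate mean plus 3 SD of the low-dose dopamine control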
D1 no dopamine – D1 (human) signaling in absence of dopamine | shares compounds with D1 mod | HEK293 D1 CRE-luciferase, luminescence, no dopamine; stronger effect = higher value | luminescence at 10 µM | actives 0.8% (n = 1,900) | AID 646; in the data active means luminescence above about 3900
Isoprot counter – isoproterenol response counter-screen activity for D1 modulators; shares compounds with D1 mod; HEK293 D1 CRE-luciferase, isoproterenol EC30 counter-screen; calls only at 10 µM; actives 63% (n = 2,200);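 active means luminescence in either replicate above plate mean of wells with a partly effective reference agonist dose plus 3 SD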;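 further: isoproterenol raises cAMP through native beta-adrenoceptor Gs so signal bypasses D1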
Each line names hits and unclear results; the compound was inactive in the other large screens (follow-up assays come after a bar, where shown). Many of the other results were omitted from the sample, so hits are more common in it than they were.

CCCCC(=O)Nc1ccc(C(=O)N2CCN(c3ccccc3OC)CC2)cc1	none (no result: hDAT+cocaine)
CC(NC(=O)C1CCCCC1)C(c1cccs1)N1CCN(C)CC1 (stereo unspecified)	none (no result: D1 mod)
O=C1CCCN1c1ccc(S(=O)(=O)Oc2cccc(Cl)c2)cc1[N+](=O)[O-]	none (no result: AP ELISA ortho, Ec RNAP inh, D1 mod, HEK293 NFkB inh)
c1csc(-c2nc3nc4ccccc4nc3n2Cc2ccc3c(c2)OCO3)c1	D1 mod 8.9 | D1 PAM confirm 10488 | D1 no dopamine inactive | Isoprot counter active
CCC1=C/C(=C/N(C)c2ccccc2)C(=O)S1	none
Cc1cc(C)nc(N2CCCC(C(=O)NCCc3ccc(F)cc3)C2)n1 (stereo unspecified)	none
CC(=O)c1ccc(N2CCC(c3cc(-c4ccc(Cl)cc4Cl)n[nH]3)CC2)c([N+](=O)[O-])c1	none (no result: AP ELISA ortho, Ec RNAP inh, D1 mod, HEK293 NFkB inh)
CCOCCCn1c(=NC(=O)c2cccnc2)c(C(=O)OCC)cc2c(=O)n3ccccc3nc21	D1 mod 3.3 | D1 PAM confirm 10440 | D1 no dopamine inactive | Isoprot counter active
CCOc1ccc(-c2nnn(CC(=O)Nc3ccccc3OC)n2)cc1OCC	D1 mod 9.4 | D1 PAM confirm 19984 | D1 no dopamine inactive | Isoprot counter active
CCCCn1c(=NC(=O)c2cccnc2)c(C(=O)OCC)cc2c(=O)n3ccccc3nc21	D1 mod 7 | D1 PAM confirm 11452 | D1 no dopamine inactive | Isoprot counter inactive
Cc1cc(C)cc(OCC(=O)Nc2cccc(-c3nnc(-c4ccco4)o3)c2)c1	D1 mod -3.4
CCOC(=O)c1c(N)c(C#N)cn1-c1ccccc1	D1 mod 20 | D1 PAM confirm 19404 | D1 no dopamine inactive | Isoprot counter active
COc1ccc(-c2nc(N3CCOCC3)nc3n[nH]c(N)c23)cc1	D1 mod 5 | D1 PAM confirm 12424 | Isoprot counter active
C[C@@H](O)[C@H]1C(=O)N2C(C(=O)O)=C(S[C@@H]3CN[C@H](C(=O)N(C)C)C3)[C@H](C)[C@H]12	none (no result: AP ELISA ortho, Ec RNAP inh, D1 mod, HEK293 NFkB inh)
COc1ccc(-c2nnn(CC(=O)N(C3CCCC3)C(C)C(=O)NC3CCCC3)n2)cc1OC (stereo unspecified)	D1 mod 3.6 | D1 PAM confirm 6476 | Isoprot counter inactive
Cc1onc(-c2ccccc2Cl)c1C(=O)N1CCc2ccccc2C1	none (no result: AP ELISA ortho, Ec RNAP inh, D1 mod, HEK293 NFkB inh)
CCCn1c(-c2cccs2)nc2nc3ccccc3nc21	none (no result: AP ELISA ortho, Ec RNAP inh, D1 mod, HEK293 NFkB inh)
Cn1c(Cc2cccs2)nnc1SCC(=O)N1CCCc2ccccc21	none (no result: AP ELISA ortho, Ec RNAP inh, D1 mod, HEK293 NFkB inh)
COC(=O)CSc1nc2c(c(=O)[nH]c(=O)n2C)n1CCC(C)C	D1 mod 5.2 (no result: AP ELISA ortho, Ec RNAP inh) | D1 PAM confirm 12872 | D1 no dopamine inactive | Isoprot counter active
NC1=NC(c2ccc(Cl)cc2)n2c(nc3ccccc32)N1 (stereo unspecified)	D1 mod 9.1 | D1 PAM confirm 11876 | D1 no dopamine inactive | Isoprot counter inactive
COc1ccc(-c2cc(C(F)F)n3ncc(C(=O)N4CCN(C(=O)c5ccco5)CC4)c3n2)cc1	D1 mod 9.4 | D1 PAM confirm 13496 | D1 no dopamine inactive | Isoprot counter active
O=C1N(CN2CCN(c3cccc(Cl)c3)CC2)c2ccccc2C12OCCCO2	D1 mod 2.4 | D1 PAM confirm 3096 | D1 no dopamine inactive | Isoprot counter inactive
N#Cc1nc(-c2ccc(F)cc2)oc1NCc1ccccc1	D1 mod 5.7 | D1 PAM confirm 8092 | D1 no dopamine inactive | Isoprot counter inactive
CCO[C@H]1OC(C(=O)N2CCN(Cc3ccc4c(c3)OCO4)CC2)=C[C@@H](c2ccc(Br)cc2)[C@@H]1CCCO	none (no result: AP ELISA ortho, Ec RNAP inh, D1 mod, HEK293 NFkB inh)
CC[C@H](C)[C@@H](C(=O)N1CCNCC1)n1cc([C@@H](N)CO)nn1	none (no result: AP ELISA ortho, Ec RNAP inh, D1 mod, HEK293 NFkB inh)
CCn1c2ccccc2c2nnc(SCC(=O)Nc3c(C)n(C)n(-c4ccccc4)c3=O)nc21	none (no result: AP ELISA ortho, Ec RNAP inh, D1 mod, HEK293 NFkB inh)
COc1ccc(-c2nc(N3CCCC3)nc3nn4c(C)cc(C)nc4c23)cc1	none (no result: hDAT+cocaine)
Cc1cc(=O)n2nc(N3CCC(C(=O)NCCC4=CCCCC4)CC3)sc2n1	none (no result: hDAT+cocaine)
Cc1ccc(Cn2c(Sc3nnc(C)s3)nc3c2c(=O)[nH]c(=O)n3C)cc1	none
CCCCCCCCC(=O)Nc1cc(C)ccc1OC	hDAT+cocaine -7.9 (no result: AP ELISA ortho, Ec RNAP inh, D1 mod, HEK293 NFkB inh)
Nc1[nH]nc2nc(N3CCCC3)nc(-c3ccccc3)c12	D1 mod 15 | D1 PAM confirm 18304 | D1 no dopamine inactive | Isoprot counter active
COCCN=C1Sc2nc3ccc(C)cc3cc2CN1Cc1ccco1	hDAT+cocaine 3.2 (no result: AP ELISA ortho, Ec RNAP inh, D1 mod, HEK293 NFkB inh)
CC1CCC(NC(=O)N(CCCl)N=O)CC1 (stereo unspecified)	none (no result: AP ELISA ortho, Ec RNAP inh, D1 mod, HEK293 NFkB inh)
O=C(c1cc(-c2ccccc2)nc2ccccc12)N1N=C(C(F)F)CC1(O)C(F)F (stereo unspecified)	hDAT+cocaine 2.9 (no result: AP ELISA ortho, Ec RNAP inh, D1 mod, HEK293 NFkB inh)
COC(=O)c1oc2ccc(Br)cc2c1-n1cccc1	D1 mod 8.3 | D1 PAM confirm 6260 | D1 no dopamine inactive | Isoprot counter active
COC(C/C=C/[C@H](O)[C@@H](C)OCc1ccccc1)OC	none (no result: AP ELISA ortho, Ec RNAP inh, D1 mod, HEK293 NFkB inh)
CCOC(=O)CSC1=C(C#N)C(c2sccc2C)C(C(C)=O)=C(C)N1 (stereo unspecified)	none (no result: AP ELISA ortho, Ec RNAP inh, D1 mod, HEK293 NFkB inh)
N#Cc1nc(-c2cccs2)oc1NCc1ccc(Cl)cc1	D1 mod 8.3 | D1 PAM confirm 9676 | D1 no dopamine inactive | Isoprot counter active
CCOC(=O)C(CC)Sc1nc2c(c(=O)[nH]c(=O)n2C)n1C/C=C(/C)Cl (stereo unspecified)	D1 mod 8.6 | D1 PAM confirm 16300 | D1 no dopamine inactive | Isoprot counter active
COc1ccc(CNS(=O)(=O)c2ccccc2Br)cc1	none (no result: AP ELISA ortho, Ec RNAP inh, D1 mod, HEK293 NFkB inh)
CCn1c(-c2ccc(C)cc2)n[nH]c1=S	none (no result: AP ELISA ortho, Ec RNAP inh, D1 mod, HEK293 NFkB inh)
C=CCCC(=O)Nc1nc(C)c(-c2csc(Nc3ccccc3OC)n2)s1	none (no result: AP ELISA ortho, Ec RNAP inh, D1 mod, HEK293 NFkB inh)
N#Cc1c(N)nc2c(c1N)CC(COc1ccccc1)O2 (stereo unspecified)	none (no result: AP ELISA ortho, Ec RNAP inh, D1 mod, HEK293 NFkB inh)
CCOC(=O)c1sc(SCc2ccccc2)c2c1CC(C)(C)CC2=O	none (no result: AP ELISA ortho, Ec RNAP inh, D1 mod, HEK293 NFkB inh)
COc1ccc(-c2nnn(CC(=O)c3c[nH]c4ccccc34)n2)cc1OC	D1 mod 8.1 | D1 PAM confirm 19116 | D1 no dopamine inactive | Isoprot counter active
O=C(CSc1nc2ccsc2c(=O)n1Cc1ccccc1)NCc1ccco1	D1 mod -2.2
CCOC(=O)c1c(NC(=O)c2nn(CC)cc2Br)c(C#N)cn1-c1ccccc1	D1 mod 6.7 | D1 PAM confirm 8888 | D1 no dopamine inactive | Isoprot counter active
COC(=O)c1oc2ccc(Br)cc2c1NC(=O)CCCN1C(=O)c2ccccc2C1=O	none
Cc1ccc(S(=O)(=O)N2C(=S)SCC2(C)C)cc1	none
CCCCCn1c(SCC(=O)OC)nc2c1c(=O)[nH]c(=O)n2C	D1 mod 4.2 | D1 PAM confirm 14176 | D1 no dopamine inactive | Isoprot counter inactive
Cc1cc(C)n2nc3nc(N4CCCC4)nc(-c4ccccc4)c3c2n1	D1 mod 4.8 (no result: hDAT+cocaine) | D1 PAM confirm 7140 | D1 no dopamine inactive | Isoprot counter active
CCOc1ccccc1-c1nc(SCC(=O)O)n[nH]1	D1 mod 3.8 | D1 PAM confirm inactive | D1 no dopamine inactive | Isoprot counter inactive

Compound activity: PubChem, several laboratories
